Source: PubChem BioAssay
Shown are actives, neighbours in structure and some others; about 5.6% of the full set was active somewhere.
CHOP UPR activ = activators of apoptotic arm of unfolded protein response (CHOP); activation, % at 10 µM; CHO-CHOP luciferase reporter, UPR activation, luminescence; percent of tunicamycin response over DMSO baseline; AID 449763; 330,000 tested, 0.34% active;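 active = at 10 µM dose, activation of 40% or more, normalized to positive control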;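 note: 100% = tunicamycin at 10 µg/mL and 0% = DMSO alone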
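Test system: CHO CHOP reporter cells. Input: 500 CHO-CHOP cells per well. Medium: F12 with 10% FBS. Technique: luciferase luminescence. Measure: percent activation relative to tunicamycin control. Dosing: 10 µM compound, 0.5% DMSO. Timing: 16-18 h cell attachment, then 6 h compound exposure, 37 °C.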
CHOP inh = blocks CHOP induction under ER stress; CHO-K1 CHOP-promoter luciferase, tunicamycin-induced, 15-18 h; inhibition, % at 10 µM; AID 2732; 220,000 tested, 3.8% active;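 active = compounds that reduced the stress-induced luciferase reporter signal by more than about 70% of percent inhibition, limit read from the data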;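 note: 0% = tunicamycin plus vehicle and 100% = wells without tunicamycin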
MPTP block = blocks calcium-induced mitochondrial swelling; isolated mouse mitochondria, Ca2+ swelling absorbance, 30 min; inhibition, % at 10 µM; 360,000 tested, 1.4% active; AID 602449;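 active = inhibition of 50% or more, scaled per plate between neutral and stimulator controls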;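 note: 0% = DMSO wells given calcium and 100% = 1 mM EGTA wells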
UPR XBP1 act = adaptive UPR (XBP1) activation; 330,000 tested, 0.33% active; activation, % at 20 µM; CHO-XBP1 luciferase reporter, IRE1-XBP1 UPR activation, luminescence; percent of tunicamycin response, DMSO as zero;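 active = versus positive control, 20 µM dose yields 30% or more activation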;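 note: 100% = tunicamycin at 10 µg/mL and 0% = DMSO only wells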
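assay system = CHO-XBP1 luciferase reporter cells | amount = 1000 cells/well | buffer or medium = F12 plus 10% FBS | compound dosing = single point, 20 µM final compound, 1% DMSO | incubation = 16-18 h cell attachment at 37 °C, then 6 h compound exposure | detection = Steady-Glo luminescence read | controls = tunicamycin 10 µg/mL and vehicle-only wells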
aDG glyco act = increases alpha dystroglycan glycosylation | Pro5-aDG cells, alpha-DG glycosylation AlphaScreen (IIH6); 0% Pro5, 100% B10-LARGE cell signal | activation, % at 10 µM | 360,000 tested, 0.22% active;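 active = activation of at least 8% versus controls, or a plate z-score of at least 8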;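 note: Pro5 are CHO cells carrying HIG-tagged alpha-DG that lacks glycosylation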
NR3A LBD binder = modulates the human NR3A ligand-binding domain; NR3A LBD differential scanning fluorimetry, Tm shift; 0% = protein alone, 100% = glycine-bound protein; AID 1259313; 340,000 tested, 2.5% active; Tm shift relative to glycine control, % at 25 µM;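 active = melting temperature shift of at least 10% of the positive control shift, at one fixed dose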
The depositor's hits bear a star; x = no result shown.

SMILES	CHOP UPR activ	CHOP inh	MPTP block	UPR XBP1 act	aDG glyco act	NR3A LBD binder
Cc1ccc(NC(=O)Nc2c(Cl)cccc2Cl)cn1	-1.0	17.2	-0.5	-2.7	0.0	-8.2
CNC(=S)N(Cc1cccs1)Cc1cc2cc(OC)ccc2[nH]c1=O	-0.1	2.5	0.4	-3.6	0.1	1.0
COC(=O)c1ccc(C(=O)OC)c(NC(=O)COC(=O)CCOc2ccc(C)cc2)c1	-0.8	x	-0.1	2.8	0.1	1.1
CCN(C(=O)COC(=O)c1ccc2c(=O)n3c(nc2c1)CCC3)C1CCS(=O)(=O)C1 (centres undefined)	-0.9	-2.3	-1.2	-0.8	0.1	0.7
CCCOc1ccc(NC(=O)C2CC(=O)N/C(=N/N=C(C)/C=C/c3ccc(N(C)C)cc3)S2)cc1 (centres undefined)	8.0	71.5*	2.1	-3.1	-0.1	-5.4
O=C(C(c1ccccc1)c1ccccc1)N1CCN(Cc2ccc(Br)cc2)CC1	-1.8	80.6*	3.1	-2.1	0.4	-12.6
Cc1cccc(N(C(=O)CNC(=O)c2ccco2)C(C(=O)NCC2CCCO2)c2ccccc2)c1 (centres undefined)	-0.8	7.0	-1.5	-2.7	-0.6	-0.5
Cc1ccc(Oc2nccc(-c3ccc(Cl)cc3)n2)cc1	3.4	78.3*	-3.3	0.4	0.2	0.8
CCc1ccc(NC(=S)NC2CCN(Cc3ccccc3)CC2)cc1	-1.6	35.1	0.7	-0.3	3.0	-1.9
C=CCN1C(=O)c2ccc(C(=O)N(CC)CC(=O)Nc3c(F)cccc3F)cc2C1=O	1.0	x	-2.2	-3.3	0.0	1.1
CCOC(=O)C1(CC2CCCCO2)CCN(Cc2cc(F)ccc2-n2cccn2)CC1 (centres undefined)	-0.7	76.4*	1.0	0.4	0.6	5.0
COc1cccc(C(=O)O[C@@H]2[C@H](Cc3ccccc3)NS(=O)(=O)[C@H]3C[C@@H]4C=C[C@]23O4)c1	0.0	x	-0.7	-2.4	-0.1	-3.9
CC1(C)CC(=O)c2c(O)c(-c3ccccc3)c(=O)n(-c3ccccc3)c2C1	4.1	3.1	0.2	-1.8	-0.2	11.5*
O=C(N/N=C/c1ccc(F)cc1)c1cccc(NC(=O)c2ccc(F)cc2)c1	4.0	x	2.4	5.2	0.3	32.8*
Cc1ccccc1N(CC(=O)N/N=C/c1ccccc1Cl)C(=O)c1ccccc1	-0.1	73.1*	0.0	7.6	0.2	0.5
COc1cc(C(=O)NCC(c2ccco2)N2CCOCC2)cc(OC)c1OC (centres undefined)	2.3	x	0.6	-3.6	-0.1	1.7
Cc1ccc(NC(=O)CSc2nc3ccccc3c(=O)n2CCCN2CCCCC2)cc1C	1.0	2.2	-3.3	-1.8	8.3*	-0.6
CCc1ccc(C2=NN(CCC(=O)NC(C)c3ccc4c(c3)OCCO4)C(=O)CC2)cc1 (centres undefined)	-0.7	40.7	-0.2	0.8	0.0	-0.4
Oc1ccc(N=Nc2ccc3c(c2)OCO3)c2ccccc12	65.9*	100.8*	x	0.2	x	x
CCc1ccc(NC(=O)Cn2c3[n+](c4c(F)c(F)ccc42)CCCCC3)cc1	0.9	-11.1	1.0	-0.2	0.2	-4.2
CN(N)c1ccc2c(C(F)(F)F)cc(C(F)(F)F)nc2n1	0.5	10.4	-0.5	1.9	0.2	0.3
Cc1ccc(/C=N\NC(=O)c2cc(OCC(F)(F)F)ccc2OCC(F)(F)F)cc1	0.0	54.9	-0.2	4.5	-0.2	14.2*
NC(=O)CC(NC(=O)Cc1ccc(Br)cc1)c1ccc(N2CCC(Cc3ccccc3)CC2)c([N+](=O)[O-])c1 (centres undefined)	-1.7	95.9*	0.5	-0.5	-0.3	1.4
CCOc1ccc(OCCOCCOc2ccccc2Cl)cc1	0.4	35.0	1.2	1.0	0.1	17.9*
O=C(COC(=O)c1ccc(Cl)c([N+](=O)[O-])c1)NC1CCCC1	1.6	x	0.0	-2.0	0.1	0.3
SMILES	CHOP UPR activ	CHOP inh	MPTP block	UPR XBP1 act	aDG glyco act	NR3A LBD binder
CC(C)CCN=CC1=C(O)CC(c2ccccc2)CC1=O (centres undefined)	0.6	4.3	-0.2	2.9	0.2	-2.4
COc1ccccc1-c1csc(C(O)c2cccc(Cl)c2)n1 (centres undefined)	x	x	-0.2	x	-0.1	x
COc1ccc(C(=O)CCc2ccccc2)c(O)c1	3.8	x	1.2	6.2	0.0	1.1
COc1ccc(CCNC(=O)CCc2cn(C)c3ccccc23)c(OC)c1OC	2.3	x	0.8	-5.0	0.1	0.6
Cc1ccsc1-c1nc(-c2ccccc2)c(-c2ccccc2)[nH]1	1.9	82.3*	44.4	1.0	0.8	-9.0
CC(=O)Nc1cccc2c1Cc1ccccc1-2	4.0	x	0.4	4.7	0.0	35.6*
Nc1ccc2c(c1)C(=NO)c1cc([N+](=O)[O-])ccc1-2	x	x	1.0	x	-0.6	28.1*
Cc1cc(C)nc(NS(=O)(=O)c2ccc(N/C=C/C(=O)c3ccc(Cl)cc3)cc2)n1	2.7	91.8*	5.5	1.7	-0.5	-16.5
C=CCc1cc(/C=N/NC(=O)CSc2nnc(CCCc3ccc(OC)cc3)o2)cc(OC)c1O	-2.6	77.8*	2.8	-4.6	-0.1	-1.5
O=C(CCCN1C(=O)C2CC=CCC2C1=O)Nc1cccc(F)c1 (centres undefined)	1.5	x	-0.3	0.2	0.3	11.1*
CCCN=C(C)c1c(-c2ccccc2)[nH]n(-c2nc3ccccc3s2)c1=O	2.4	71.9*	1.0	6.2	0.1	0.9
O=C(Nc1ccc(N2CCN(C(=O)c3ccc(Cl)cc3)CC2)cc1)c1ccc2c(c1)OCCO2	4.1	51.0	-1.1	2.4	4.0*	-3.0
COCCCNC(=O)c1cccc2c(-c3ccnn3C)coc12	x	x	0.4	x	-0.3	x
Cc1ccc(CC(=O)Nc2ccc(F)c([N+](=O)[O-])c2)cc1	1.1	30.5	-0.7	-3.0	-0.1	0.5
Cc1ccc(/C=N/NC(=O)c2nnn(-c3nonc3N)c2-c2ccc3c(c2)OCO3)s1	0.1	x	-0.9	-2.3	-0.5	-4.3
CC1=NN(c2ccccc2)C(c2ccco2)C1 (centres undefined)	x	x	-0.4	x	0.0	-1.0
O=C1CC(c2ccccc2)CC(O)=C1C=NCCN1CCNCC1 (centres undefined)	-0.6	94.8*	0.9	-3.5	-0.1	-0.2
COc1ccc2nc(NC(=O)c3ccccc3C(=O)O)sc2c1	-1.2	x	1.3	8.0	-0.1	-1.1
CCCCCCOc1ccc(-c2ccc(C#N)cn2)cc1	0.6	73.7*	2.5	-1.6	0.6	3.2
CCOC(=O)Cn1c(S(=O)(=O)Cc2ccccc2Cl)nc(-c2ccccc2)c1-c1ccccc1	6.3	70.1*	-0.6	-1.1	0.7	1.3
O=C(Nc1ccc(Br)cc1)c1ccc(N2C(=O)C3CC=C(Cl)CC3C2=O)cc1 (centres undefined)	-2.4	77.0*	-0.9	-1.8	-0.1	26.5*
O=C1C=C(Nc2ccccc2O)c2ccccc2C1=O	37.7	-21.6	10.8	3.5	12.5*	-0.8
O=C(NC(=S)Nc1ccc2oc(=O)ccc2c1)c1cccc(Cl)c1	2.2	x	-0.2	-1.2	-0.4	-2.2
CCNNC(=O)C(O)(Cc1ccccc1)Cc1ccccc1	1.1	x	1.2	-3.5	0.1	0.8
O=C(N/N=C/c1ccccc1)c1cccc2ccccc12	7.6	x	1.5	2.3	-0.1	2.5
